Compounds with a hit are over-represented: about 2.3% of the library has one in this group of screens.
OXTR agonist: human OXTR agonism. P30559. CHO-OTR cells, Fluo-8 calcium fluorescence; normalized: DMSO 0%, oxytocin 100%. activation, % at 3 µM. 320,000 tested, 0.32% active. AID 2435;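 active means activation above the mean of all tested compounds plus 3 SD, cutoff set per screening run, cut at about 20% in these data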;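 further: peak over basal fluorescence ratio from a 100 s FLIPR kinetic read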
V1aR counter: activates human V1a receptor in oxytocin agonist counter-screen. CHO-V1R cells, Fluo-8 calcium fluorescence, agonist mode; 0% DMSO, 100% 3 nM vasopressin. activation, % at 3 µM. 320,000 tested, 0.25% active. AID 2797;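 active means activation above the mean activation of all tested compounds plus 3 SD, per screening run, cut at about 20% in these data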;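 further: signal is peak over basal fluorescence ratio across a 100 second FLIPR read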
Target sequence (P37288 whole entry, looked up): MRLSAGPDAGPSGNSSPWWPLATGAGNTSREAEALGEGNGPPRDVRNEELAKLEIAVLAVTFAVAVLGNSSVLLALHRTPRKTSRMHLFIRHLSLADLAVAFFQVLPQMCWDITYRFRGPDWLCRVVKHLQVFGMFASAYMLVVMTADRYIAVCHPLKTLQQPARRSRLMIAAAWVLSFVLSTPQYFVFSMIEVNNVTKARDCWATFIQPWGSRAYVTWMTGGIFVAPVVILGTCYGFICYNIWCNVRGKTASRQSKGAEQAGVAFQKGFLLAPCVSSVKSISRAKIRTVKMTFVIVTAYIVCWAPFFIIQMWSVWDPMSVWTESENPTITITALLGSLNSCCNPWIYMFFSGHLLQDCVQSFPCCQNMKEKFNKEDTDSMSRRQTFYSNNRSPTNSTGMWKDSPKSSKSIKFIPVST
TAAR1 agonist: human TAAR1 agonism | Q96RJ0 | CHO RD-HGA16 TAAR1, Fluo-8 calcium fluorescence; vehicle wells 0%, saturating PEA agonist 100% | activation, % at 3 µM | 360,000 tested, 0.99% active | AID 624467;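 active means activation above the mean activation of all test compounds in the run plus 3 SD, cut at about 38% in these data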
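Test system: RD-HGA16 (CHO) cells co-expressing Gα16 and hTAAR1; dosing: one-point dosing at 3 µM (nominal); timing: 17-24 h seeding, 75 min 37 °C dye, 30 min RT; signal: kinetic Fluo-8 calcium fluorescence; read-out basis: % activation relative to PEA EC100 response; controls: DMSO and PEA EC100; replicates: n 1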
OXTR potentiate: human OXTR potentiation. P30559. CHO-OTR cells, Fluo-8 calcium fluorescence, potentiator mode; 0% = oxytocin EC15, 100% = EC100. activation, % at 3 µM. 320,000 tested, 0.061% active;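 active means activation above that plate's cutoff, the mean activation of tested compounds plus 3 SD, cut at about 6.6% in these data, passing the limit was not always enough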;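 further: 100% uses oxytocin at 75 nM as the full agonist control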
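Assay system: CHO-OTR cells, human receptor / Also added: oxytocin at about EC15, sub-maximal agonist stimulus / Dosing: single dose, 3.0 µM nominal final compound concentration / Incubation: 6 min pre-incubation, 100 s read / Technique: Fluo-8 calcium dye fluorescence / Read-out: % activation vs EC15 and EC100 oxytocin / Benchmarks: EC15 oxytocin low, 75 nM oxytocin high / Replicates: singlicate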
TAAR1 antag: human TAAR1 antagonism; CHO RD-HGA16 TAAR1, Fluo-8 calcium fluorescence, antagonist; inhibition, % at 3 µM; AID 624466; Q96RJ0; 360,000 tested, 1.5% active;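 active means inhibition above a per-plate cutoff, the mean inhibition of test compounds on that plate plus 3 SD, cut at about 49% in these data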;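 further: 0% = DMSO plus EC80 beta-PEA response and 100% = DMSO alone without agonist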
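Test system: hTAAR1-expressing CHO RD-HGA16 cells, Gα16-coupled; Probe or stimulus: EC80 β-phenethylamine stimulus; Compound dosing: single nominal final test compound concentration of 3 µM; Timing: 140 s kinetic read after compound, 140 s after agonist; Signal: Fluo-8 calcium-sensitive fluorescence; Measure: % inhibition of agonist calcium response; Controls: DMSO and EC80 PEA controls.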
Numbers without * were called inactive.

Screening COc1ccccc1NC(=O)Nc1nc(CC(=O)Nc2ccc(OC)c(OC)c2)cs1 returned OXTR agonist 0, V1aR counter 0, TAAR1 agonist 13, OXTR potentiate -7 and TAAR1 antag 49*.
C=CCN(c1ccccc1)S(=O)(=O)c1ccc(Cl)c(C(=O)OCC(=O)c2[nH]c(C)c(C(C)=O)c2C)c1 was read as OXTR agonist -1, V1aR counter 1, TAAR1 agonist 5, OXTR potentiate -8 and TAAR1 antag 50*.
Screening CC(=O)N1CCN(C(=O)c2ccc(C(=O)c3ccccc3)cc2)CC1 returned OXTR agonist 0, V1aR counter -1, TAAR1 agonist -1, OXTR potentiate 2 and TAAR1 antag 3.
Screening COc1c(C(=O)Nc2ccc(Cc3ccncc3)cc2)ccc2ccccc12 returned OXTR agonist 8, V1aR counter 9, TAAR1 agonist 11, OXTR potentiate -20 and TAAR1 antag 55*.
CCOc1ccccc1NC(=O)CSc1cn[nH]n1 was read as OXTR agonist 0, V1aR counter -1, TAAR1 agonist 2, OXTR potentiate -9 and TAAR1 antag -12.
O=C(Nc1ccc(Cc2ccncc2)cc1)c1ccc(S(=O)(=O)N2CCCC2)cc1 was read as TAAR1 agonist 22 and TAAR1 antag 57*.
`CCCN1C(=O)/C(=C/c2ccc(N3CCCC3)c(C)c2)NC1=S` gave OXTR agonist 112*, V1aR counter 113*, TAAR1 agonist 129*, OXTR potentiate -24 and TAAR1 antag 99*.
`CCOC(=O)C(CNc1ccc(O)cc1)NC(=O)c1ccccc1` (stereo not drawn) gave TAAR1 agonist 1 and TAAR1 antag 16.
Screening COc1cccc(-c2ccc(NC(=O)C3CCCN(Cc4ccccn4)C3)cc2)c1 (stereo not drawn) returned TAAR1 agonist 4 and TAAR1 antag 8.
`O=C(Nc1ccccc1)Nc1ccc2snnc2c1` gave OXTR agonist 18, V1aR counter 12, TAAR1 agonist 40*, OXTR potentiate -22 and TAAR1 antag 17.
For O=c1cc(Nc2ccc3c(c2)OCCO3)[nH]c(=O)n1-c1ccc(Br)cc1 the results were OXTR agonist 1, V1aR counter 0, TAAR1 agonist 26, OXTR potentiate 2 and TAAR1 antag -5.
For CCOC(=O)C1=C(Cn2cnc3ccccc32)NC(=O)NC1c1cc(C)ccc1C (stereo not drawn) the results were OXTR agonist 12, V1aR counter 0, TAAR1 agonist 58*, OXTR potentiate -7 and TAAR1 antag 65*.
Screening COc1ccccc1NC(=O)COC(=O)c1ccc(N2CCCC2=O)cc1 returned OXTR agonist 1, V1aR counter 3, TAAR1 agonist 3, OXTR potentiate 2 and TAAR1 antag 13.
Screening Cc1cccc(OCC(=O)OCC(=O)Nc2sccc2C(N)=O)c1 returned OXTR agonist 18, V1aR counter 13, TAAR1 agonist 30, OXTR potentiate -10 and TAAR1 antag 55*.
CCCCCc1cc(=O)oc2c(C(CCN3CCCC(C)C3)c3ccc(OC)cc3)c(OC)cc(OC)c12 (stereo not drawn) was read as OXTR agonist 8, V1aR counter 12, TAAR1 agonist 40*, OXTR potentiate -10 and TAAR1 antag 6.
Cc1cccc(-c2cccc3[nH]c4c(c23)CCN2C(=O)[C@H]3[C@H](C)ON(C)[C@H]3C[C@@H]42)c1 was read as TAAR1 agonist 17 and TAAR1 antag 39.
For Cc1ccc(NC(=O)COC(=O)c2ccc([N+](=O)[O-])s2)c(C)c1 the results were OXTR agonist -1, V1aR counter -1, TAAR1 agonist 39*, OXTR potentiate -9 and TAAR1 antag -6.
Screening COc1ccc(NC(=O)NN2CCOCC2)cc1OC returned OXTR agonist 1, V1aR counter 1, TAAR1 agonist 6, OXTR potentiate 5 and TAAR1 antag 63*.
COC(=O)[C@]12CCCCC=C1N(Cc1ccco1)C(=O)[C@H](CC(=O)N1CCOCC1)C2 was read as TAAR1 agonist 2 and TAAR1 antag 2.
Screening COc1ccc2c(c1)C(O)C(CO)C(C(=O)O)C2 (stereo not drawn) returned TAAR1 agonist 9 and TAAR1 antag -10.
O=C1NC[C@H](CCCCN2C[C@H](Cc3ccc(O)cc3)N(CCc3ccc(O)cc3)C(=O)C2=O)N(Cc2ccccc2)C1=O was read as TAAR1 agonist 43* and TAAR1 antag -13.
For O=C(Nc1nnc(SCc2ccc(F)cc2)s1)C1CC(=O)N(c2ccc3c(c2)OCCO3)C1 (stereo not drawn) the results were OXTR agonist 0, V1aR counter 1, TAAR1 agonist 38*, OXTR potentiate -8 and TAAR1 antag -4.
Screening O=C(c1cc(-c2cccnc2)nc2ccc(Cl)cc12)N1CCN(S(=O)(=O)c2cccs2)CC1 returned OXTR agonist 2, V1aR counter 3, TAAR1 agonist 10, OXTR potentiate -5 and TAAR1 antag 51*.
CCOC(=O)C1=CCC(C(C)(C)C)N(S(=O)(=O)c2ccc(C)cc2)C1 (stereo not drawn) was read as TAAR1 agonist 1 and TAAR1 antag -17.
Screening Cc1ccc2nc3sc(C(=O)N4CCCc5ccccc54)c(N)c3cc2c1 returned OXTR agonist 6, V1aR counter 6, TAAR1 agonist 16, OXTR potentiate -9 and TAAR1 antag 26.
Screening COc1ccc(S(=O)(=O)N2CCCCC2)cc1NC(=O)CN(C)C1CCCCC1 returned OXTR agonist -2, V1aR counter -1, TAAR1 agonist -1, OXTR potentiate 7 and TAAR1 antag -10.
For Cc1cc(C(C)(C)C)c(O)c(C(C)(C)C)c1 the results were OXTR agonist 0, V1aR counter 2, TAAR1 agonist 2, OXTR potentiate -5 and TAAR1 antag -14.
For COc1ccc(NC(=O)C(C)Oc2ccc(/C(C)=N\O)cc2)cc1 (stereo not drawn) the results were OXTR agonist 40*, V1aR counter 33*, TAAR1 agonist 55*, OXTR potentiate -23 and TAAR1 antag 6.
Screening CCOc1cc(C)nc(N2CCC(C(=O)NC3CC3)CC2)n1 returned TAAR1 agonist 1 and TAAR1 antag 3.
O=[N+]([O-])c1ccc(C(=S)N2CCC(Cc3ccccc3)CC2)cc1 was read as OXTR agonist -2, V1aR counter 0, TAAR1 agonist 3, OXTR potentiate -2 and TAAR1 antag 53*.
`C/C(=N\Nc1ccc(Cl)cc1)c1c(O)cc(C)oc1=O` gave OXTR agonist -1, V1aR counter 1, TAAR1 agonist 3, OXTR potentiate -6 and TAAR1 antag 12.
Screening COC(=O)C1=C(C)NC(C)=C(C(=O)OCCN(C)Cc2ccccc2)C1c1cccc([N+](=O)[O-])c1 (stereo not drawn) returned OXTR agonist -1, V1aR counter -1, TAAR1 agonist -1, OXTR potentiate -9 and TAAR1 antag 49*.
For Cc1cccc(NC(=O)c2ccc(N(C)C3CCCCC3)c([N+](=O)[O-])c2)n1 the results were OXTR agonist -1, V1aR counter -1, TAAR1 agonist 8, OXTR potentiate -10 and TAAR1 antag 63*.
For CCN1CCN(CC(=O)Nc2ccc(S(=O)(=O)N3C(C)CCCC3C)cc2)CC1 (stereo not drawn) the results were OXTR agonist 1, V1aR counter 1, TAAR1 agonist -3, OXTR potentiate -11 and TAAR1 antag 9.

Assay outcomes (PubChem)
